Test system: Fibroblast
Assay: Multiplex assay against human fibroblast
Type: toxicity, cell-based
Outline: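 On a CQ1 microscope at 37°C and 5% CO2, live cells were imaged after compound addition. They had been stained at seeding with Hoechst33342, BioTracker Green Microtubule Cytoskeleton Dye, MitoTracker Red and Annexin V Alexa Fluor 680. CellPathfinder machine-learning gating assigned cells to Hoechst high-intensity objects or normal cells, normal cells to healthy, pyknosed or fragmented nuclei, and pyknosed cells to mitotic or apoptotic. Tubulin, mitochondrial-mass and membrane-permeability phenotypes are per cents of healthy-nucleus cells.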

[1] = 12 h, 1 µM, compound concentration 1 uM, replicate 1
[2] = 12 h, 1 µM, compound concentration 1 uM, replicate 2
[3] = 12 h, 10 µM, compound concentration 10 uM, replicate 1
[4] = 12 h, 10 µM, compound concentration 10 uM, replicate 2
[5] = 24 h, 1 µM, compound concentration 1 uM, replicate 1
[6] = 24 h, 1 µM, compound concentration 1 uM, replicate 2
[7] = 24 h, 10 µM, compound concentration 10 uM, replicate 1
[8] = 24 h, 10 µM, compound concentration 10 uM, replicate 2
[9] = 48 h, 1 µM, compound concentration 1 uM, replicate 1
[10] = 48 h, 1 µM, compound concentration 1 uM, replicate 2
[11] = 48 h, 10 µM, compound concentration 10 uM, replicate 1
[12] = 48 h, 10 µM, compound concentration 10 uM, replicate 2

O=C(Nc1ccc(-n2nc(-c3cccnc3)cc2C(F)(F)F)cn1)c1ccc(-c2ccccc2)c(F)c1 [BI 2049]
Population Apoptotic (%) [1]: 63%
Population Fragmented Nuclei (%) [1]: 29%
Population Healthy Nuclei (%) [1]: 30%
Population Hoechst High Intensity Objects (%) [1]: 10%
Population Membrane Permeable-Phenotype (%) [1]: 32%
Population Mitochondria Different-Phenotype (%) [1]: 8%
Population Mitotic Cells (%) [1]: 36%
Population Normal (%) [1]: 89%
Population Pyknosed Nuclei (%) [1]: 40%
Population Tubulin-Different-Phenotype (%) [1]: 44%
Total Cell Count [1]: 92
Population Apoptotic (%) [2]: 50%
Population Fragmented Nuclei (%) [2]: 4%
Population Healthy Nuclei (%) [2]: 85%
Population Hoechst High Intensity Objects (%) [2]: 8%
Population Membrane Permeable-Phenotype (%) [2]: 3%
Population Mitochondria Different-Phenotype (%) [2]: 7%
Population Mitotic Cells (%) [2]: 50%
Population Normal (%) [2]: 91%
Population Pyknosed Nuclei (%) [2]: 9%
Total Cell Count [2]: 69
Population Apoptotic (%) [3]: 58%
Population Fragmented Nuclei (%) [3]: 11%
Population Healthy Nuclei (%) [3]: 41%
Population Hoechst High Intensity Objects (%) [3]: 9%
Population Membrane Permeable-Phenotype (%) [3]: 22%
Population Mitochondria Different-Phenotype (%) [3]: 22%
Population Mitotic Cells (%) [3]: 41%
Population Normal (%) [3]: 90%
Population Pyknosed Nuclei (%) [3]: 46%
Population Tubulin-Different-Phenotype (%) [3]: 62%
Total Cell Count [3]: 93
Population Apoptotic (%) [4]: 0%
Population Fragmented Nuclei (%) [4]: 18%
Population Healthy Nuclei (%) [4]: 81%
Population Hoechst High Intensity Objects (%) [4]: 6%
Population Membrane Permeable-Phenotype (%) [4]: 4%
Population Mitochondria Different-Phenotype (%) [4]: 12%
Population Mitotic Cells (%) [4]: 0%
Population Normal (%) [4]: 93%
Population Pyknosed Nuclei (%) [4]: 0%
Population Tubulin-Different-Phenotype (%) [4]: 8%
Total Cell Count [4]: 65
Population Apoptotic (%) [5]: 61%
Population Fragmented Nuclei (%) [5]: 32%
Population Healthy Nuclei (%) [5]: 36%
Population Hoechst High Intensity Objects (%) [5]: 14%
Population Membrane Permeable-Phenotype (%) [5]: 32%
Population Mitochondria Different-Phenotype (%) [5]: 12%
Population Mitotic Cells (%) [5]: 38%
Population Normal (%) [5]: 85%
Population Pyknosed Nuclei (%) [5]: 30%
Population Tubulin-Different-Phenotype (%) [5]: 58%
Total Cell Count [5]: 98
Population Apoptotic (%) [6]: 25%
Population Fragmented Nuclei (%) [6]: 7%
Population Healthy Nuclei (%) [6]: 83%
Population Hoechst High Intensity Objects (%) [6]: 7%
Population Membrane Permeable-Phenotype (%) [6]: 4%
Population Mitochondria Different-Phenotype (%) [6]: 9%
Population Mitotic Cells (%) [6]: 75%
Population Normal (%) [6]: 92%
Population Pyknosed Nuclei (%) [6]: 8%
Population Tubulin-Different-Phenotype (%) [6]: 37%
Total Cell Count [6]: 96
Population Apoptotic (%) [7]: 66%
Population Fragmented Nuclei (%) [7]: 24%
Population Healthy Nuclei (%) [7]: 42%
Population Hoechst High Intensity Objects (%) [7]: 8%
Population Membrane Permeable-Phenotype (%) [7]: 12%
Population Mitochondria Different-Phenotype (%) [7]: 17%
Population Mitotic Cells (%) [7]: 33%
Population Normal (%) [7]: 91%
Population Pyknosed Nuclei (%) [7]: 32%
Population Tubulin-Different-Phenotype (%) [7]: 46%
Total Cell Count [7]: 99
Population Apoptotic (%) [8]: 0%
Population Fragmented Nuclei (%) [8]: 11%
Population Healthy Nuclei (%) [8]: 84%
Population Hoechst High Intensity Objects (%) [8]: 3%
Population Membrane Permeable-Phenotype (%) [8]: 4%
Population Mitochondria Different-Phenotype (%) [8]: 13%
Population Mitotic Cells (%) [8]: 100%
Population Normal (%) [8]: 96%
Population Pyknosed Nuclei (%) [8]: 3%
Population Tubulin-Different-Phenotype (%) [8]: 10%
Total Cell Count [8]: 82
Population Apoptotic (%) [9]: 64%
Population Fragmented Nuclei (%) [9]: 26%
Population Healthy Nuclei (%) [9]: 45%
Population Hoechst High Intensity Objects (%) [9]: 9%
Population Membrane Permeable-Phenotype (%) [9]: 40%
Population Mitochondria Different-Phenotype (%) [9]: 2%
Population Mitotic Cells (%) [9]: 36%
Population Normal (%) [9]: 90%
Population Pyknosed Nuclei (%) [9]: 28%
Population Tubulin-Different-Phenotype (%) [9]: 37%
Total Cell Count [9]: 97
Population Apoptotic (%) [10]: 100%
Population Fragmented Nuclei (%) [10]: 25%
Population Healthy Nuclei (%) [10]: 72%
Population Hoechst High Intensity Objects (%) [10]: 16%
Population Membrane Permeable-Phenotype (%) [10]: 17%
Population Mitotic Cells (%) [10]: 0%
Population Normal (%) [10]: 83%
Population Pyknosed Nuclei (%) [10]: 1%
Population Tubulin-Different-Phenotype (%) [10]: 5%
Total Cell Count [10]: 66
Population Apoptotic (%) [11]: 72%
Population Fragmented Nuclei (%) [11]: 30%
Population Healthy Nuclei (%) [11]: 50%
Population Hoechst High Intensity Objects (%) [11]: 15%
Population Membrane Permeable-Phenotype (%) [11]: 35%
Population Mitochondria Different-Phenotype (%) [11]: 14%
Population Mitotic Cells (%) [11]: 27%
Population Normal (%) [11]: 84%
Population Pyknosed Nuclei (%) [11]: 18%
Population Tubulin-Different-Phenotype (%) [11]: 64%
Total Cell Count [11]: 113
Population Apoptotic (%) [12]: 100%
Population Fragmented Nuclei (%) [12]: 14%
Population Healthy Nuclei (%) [12]: 85%
Population Hoechst High Intensity Objects (%) [12]: 9%
Population Membrane Permeable-Phenotype (%) [12]: 15%
Population Mitochondria Different-Phenotype (%) [12]: 1%
Population Mitotic Cells (%) [12]: 0%
Population Normal (%) [12]: 90%
Population Pyknosed Nuclei (%) [12]: 0%
Population Tubulin-Different-Phenotype (%) [12]: 35%
Total Cell Count [12]: 140
